≈ marks a conversion by molar mass, not a printed value.
Experiments:
[1] = Inhibition of bacterial beta-lactamase KPC-2 expressed in Escherichia coli BL21 (DE3) using nitrocefin as substrate assessed as inhibition constant by Cheng-Prusoff equation analysis; design: species or system Bacteria
Escherichia coli [2] = assay: microbe, parasite or virus in culture; type: functional; settings: BL21 (DE3), dose 50 µg/ml, time 16-20 hrs
Escherichia coli [3] = assay: microbe, parasite or virus in culture; type: functional; settings: BL21 (DE3), dose 50 µg/ml, time 16-20 hrs; remark: listed apart in the source
physchem = settings: 0.1 M phosphate buffer, pH 4.3
Escherichia coli [4] = type: functional, BL21 (DE3); settings: time 16-18 hrs
Escherichia coli [5] = assay: microbe, parasite or virus in culture; type: functional; settings: BL21 (DE3), dose 5 µg/ml, time 16-20 hrs
Bacteria = assay: Inhibition of bacterial beta-lactamase KPC-2 expressed in Escherichia coli BL21 (DE3) using nitrocefin as substrate at 1 uM by spectrophotometric analysis relative to control
Method in brief: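 Purified recombinant KPC-2 tested against the chromogenic β-lactam nitrocefin at 1 µM inhibitor. Hydrolysis was followed as the rise in absorbance at 482 nm (ε482 = 17,400 M-1 cm-1). Activity is expressed as percent inhibition relative to an uninhibited control.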

Escherichia coli [6] = assay: Antibacterial activity against Escherichia coli NCTC10418; type: functional
Escherichia coli [7] = assay: microbe, parasite or virus in culture; type: functional; settings: BL21 (DE3), dose 5 µg/ml, time 16-20 hrs; remark: listed apart in the source
[8] = Cytotoxicity against HEK293 cells assessed as cell viability at 5 to 50 ug/ml incubated for 24 hrs in presence of cefotaxime by MTT assay relative to control; settings: human, at 5 to 50 µg/mL
[9] = Cytotoxicity against HEK293 cells assessed as cell viability at 5 to 50 ug/ml incubated for 24 hrs by MTT assay relative to control; settings: human, at 5 to 50 µg/mL

| SMILES | Ki [1] | MIC (Escherichia coli [2]) | MIC (Escherichia coli [3]) | pKa at 100 µM (physchem) | inhibition zone (IZ) (Escherichia coli [4]) | MIC (Escherichia coli [5]) | inhibition (Bacteria) | MIC (Escherichia coli [6]) | MIC (Escherichia coli [7]) | viability at 24 h [8] | viability at 24 h [9] |
| --- | --- | --- | --- | --- | --- | --- | --- | --- | --- | --- | --- |
| OB(O)c1cc(-n2cc(-c3ccsc3)nn2)ccc1F | 800 nM | ≤ 0.06 µg/mL | ≤ 0.06 µg/mL | 7.61 | 39.8 mm | 1 µg/mL (≈ 3.46 µM) | 35% | > 64 µg/mL | 0.12 µg/mL (≈ 0.415 µM) | – | – |
| Nc1cc(B(O)O)cc([N+](=O)[O-])c1 | – | – | – | – | 26.9 mm | – | – | – | – | – | – |
| [N-]=[N+]=NCc1cccc(B(O)O)c1 | 830 nM | – | – | – | 30 mm | 0.12 µg/mL (≈ 0.678 µM) | 30% | > 64 µg/mL | ≤ 0.06 µg/mL | > 80% | > 80% |
| OB(O)c1cccc(-c2ccccc2)c1 | – | – | – | – | 29.7 mm | – | – | – | – | – | – |
| O=C(Nc1cccc(B(O)O)c1)c1ccccc1 | – | – | – | – | 25.2 mm | – | 40% | – | – | > 80% | > 80% |
| OB(O)c1ccc(Cn2cc(-c3ccsc3)nn2)cc1 | 219 nM | – | – | – | 27.6 mm | – | 53% | – | – | > 80% | > 80% |
| O=C(O)c1cn(-c2cccc(B(O)O)c2)nn1 | – | – | – | – | 32.9 mm | – | 0.3% | – | – | > 80% | > 80% |
| OB(O)c1cccc(Cn2cc(-c3ccccn3)nn2)c1 | – | – | – | – | 25.9 mm | – | 61% | – | – | – | – |
| OB(O)c1cccc(Cn2cc(-c3cccs3)nn2)c1 | 67 nM | ≤ 0.06 µg/mL | – | – | 33.7 mm | ≤ 0.06 µg/mL | 85% | > 64 µg/mL | ≤ 0.06 µg/mL | > 80% | > 80% |
| O=C(Nc1cccc(B(O)O)c1)c1cc2ccccc2s1 | – | – | – | – | 28.4 mm | – | 8.6% | – | – | > 80% | > 80% |
| OB(O)c1ccc(-c2ccccc2)cc1 [BIPHENYLBORONIC ACID] | – | – | – | – | 32.2 mm | – | – | – | – | – | – |
| O=C(Nc1cccc(B(O)O)c1)c1ccc2sccc2c1 | – | – | – | – | 26.1 mm | – | 10.2% | – | – | – | – |
| CCOC(=O)c1cn(Cc2cccc(B(O)O)c2)nn1 | 900 nM | – | – | – | 31.8 mm | – | 7% | – | – | – | – |
| [N-]=[N+]=NCc1ccc(B(O)O)cc1 | 493 nM | – | – | – | – | – | – | – | – | > 80% | > 80% |
| OB(O)c1ccc(Cn2cc(-c3cccnc3)nn2)cc1 | – | – | – | – | 23.7 mm | – | 59% | – | – | – | – |
| OB(O)c1cccc(Cn2cc(-c3ccsc3)nn2)c1 | 32 nM | ≤ 0.06 µg/mL | – | – | 32 mm | ≤ 0.06 µg/mL | 92% | > 64 µg/mL | ≤ 0.06 µg/mL | – | – |
| COc1ccc(B(O)O)c(-n2cccn2)c1 | – | – | – | – | 21.7 mm | – | – | – | – | – | – |
| OB(O)c1ccc(Cn2cc(-c3ccccc3)nn2)cc1 | 323 nM | – | – | – | 25.5 mm | – | 55% | – | – | > 80% | > 80% |
| CC(C)(C)c1cn(-c2cccc(B(O)O)c2)nn1 | 660 nM | – | – | – | 32.7 mm | – | 14% | – | – | – | – |
| COc1ccc(-c2cn(Cc3cccc(B(O)O)c3)nn2)cc1 | 860 nM | – | – | – | 25.6 mm | – | 7% | – | – | > 80% | > 80% |
| [N-]=[N+]=Nc1cc(F)c(F)c(B(O)O)c1 | 27200 nM | – | – | 6.04 | 16.8 mm | – | – | – | – | – | – |
| O=C(Nc1cccc(B(O)O)c1)c1ccsc1 | 870 nM | 2 µg/mL (≈ 8.09 µM) | 0.12 µg/mL (≈ 0.486 µM) | – | 29 mm | 4 µg/mL (≈ 16.2 µM) | 28% | > 64 µg/mL | 0.12 µg/mL (≈ 0.486 µM) | > 80% | > 80% |

| SMILES | Ki [1] | MIC (Escherichia coli [2]) | MIC (Escherichia coli [3]) | pKa at 100 µM (physchem) | inhibition zone (IZ) (Escherichia coli [4]) | MIC (Escherichia coli [5]) | inhibition (Bacteria) | MIC (Escherichia coli [6]) | MIC (Escherichia coli [7]) | viability at 24 h [8] | viability at 24 h [9] |
| --- | --- | --- | --- | --- | --- | --- | --- | --- | --- | --- | --- |
| OB(O)c1cccc(Cn2cc(-c3cccnc3)nn2)c1 | 480 nM | – | – | – | 25.9 mm | – | 54% | – | – | > 80% | > 80% |
| OB(O)c1cccc(-n2cc(C3CC3)nn2)c1 | 440 nM | – | – | – | 31.5 mm | – | 47% | – | – | > 80% | > 80% |
| OB(O)c1cccc(Cn2cc(-c3ccccc3)nn2)c1 | 166 nM | – | – | – | 29.6 mm | – | 69% | – | – | > 80% | > 80% |
| O=C(Nc1cccc(B(O)O)c1)c1cccs1 | 2900 nM | – | – | – | 26 mm | – | 2% | – | – | > 80% | > 80% |
| NCc1ccc(F)c(B(O)O)c1 | – | – | – | – | 19.9 mm | – | – | – | – | – | – |
| OB(O)c1ccc(Cn2cc(-c3cccs3)nn2)cc1 | 275 nM | – | – | – | 27.5 mm | – | 45% | – | – | – | – |
| CCC(=O)Nc1cccc(B(O)O)c1 | – | – | – | – | 25.2 mm | – | 16% | – | – | > 80% | > 80% |
| COc1ccc(-c2cn(-c3cccc(B(O)O)c3)nn2)cc1 | – | – | – | – | 30.1 mm | – | 5.9% | – | – | – | – |
| CC(C)(C)c1cn(Cc2cccc(B(O)O)c2)nn1 | 280 nM | 0.5 µg/mL (≈ 1.93 µM) | 0.12 µg/mL (≈ 0.463 µM) | – | 33.5 mm | – | 50% | > 64 µg/mL | – | – | – |
| O=[N+]([O-])c1cc(NCc2ccccc2)cc(B(O)O)c1 | – | – | – | – | 20.9 mm | – | – | – | – | – | – |
| OB(O)c1cccc(Cn2cc(Cc3ccccc3)nn2)c1 | – | – | – | – | 23.6 mm | – | 48% | – | – | – | – |
| Cc1ccc(F)c(B(O)O)c1 | – | – | – | – | 29.6 mm | – | – | – | – | – | – |
| Nc1cc(F)c(F)c(B(O)O)c1 | – | – | – | – | 25.5 mm | – | – | – | – | – | – |
| CCC1CC(=O)CCN1c1ccccc1B(O)O (stereo not given) | – | – | – | – | 18.7 mm | – | – | – | – | – | – |
| OB(O)c1cccc(-n2cc(-c3cccs3)nn2)c1 | 710 nM | – | – | – | 31.8 mm | – | 20% | – | – | > 80% | > 80% |
| OB(O)c1ccc(Cn2cc(-c3ccccn3)nn2)cc1 | – | – | – | – | 27.4 mm | – | 47% | – | – | > 80% | > 80% |
| OB(O)c1cccc(Cn2cc(C3CC3)nn2)c1 | 515 nM | – | – | – | 30.9 mm | – | 30% | – | – | – | – |
| CCOC(=O)c1cn(-c2cccc(B(O)O)c2)nn1 | – | 2 µg/mL (≈ 7.66 µM) | 1 µg/mL (≈ 3.83 µM) | – | 30 mm | – | 25% | > 64 µg/mL | – | > 80% | > 80% |
| O=C(O)c1cn(Cc2cccc(B(O)O)c2)nn1 | 1020 nM | 2 µg/mL (≈ 8.1 µM) | 0.12 µg/mL (≈ 0.486 µM) | – | 21.4 mm | 4 µg/mL (≈ 16.2 µM) | 10% | > 64 µg/mL | 2 µg/mL (≈ 8.1 µM) | > 80% | > 80% |
| O=[N+]([O-])c1cc(B(O)O)c(F)cc1F | – | – | – | 5.98 | 29.3 mm | – | – | – | – | – | – |
| COc1ccc(-c2cn(Cc3ccc(B(O)O)cc3)nn2)cc1 | 227 nM | – | – | – | 22.6 mm | – | 59% | – | – | – | – |
| OB(O)c1cccc(-n2cc(-c3ccccc3)nn2)c1 | – | – | – | – | 26.2 mm | – | 18% | – | – | – | – |

From ChEMBL document CHEMBL5113474, “Triazole-substituted phenylboronic acids as tunable lead inhibitors of KPC-2 antibiotic resistance” (Eur J Med Chem, 2022)
